The source of these data is the EternaBench riboswitch data.

Usually apparent Kd stands for the concentration giving half-maximal binding under the conditions of the assay.

For this data set, the system named is MS2 coat protein. Put plainly: apparent Kd, MS2 coat protein; higher = weaker binding; RNA-MaP array; FMN 200 µM where present. The method, boiled down: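 Green signal was scaled to red-channel RNA signal and control-cluster median Fmax, and the apparent Kd was taken as the median of filtered per-cluster binding-curve fits. The binding series used SNAP-549-labelled MS2 coat protein from 0.7 or 1.5 nM, doubling to 3 µM, on designs transcribed by stalled E. coli RNA polymerase on Illumina sequencing-chip clusters. Each series ran without and then with constant ligand in 100 mM Tris-HCl pH 7.5, 80 mM KCl, 4 mM MgCl2, BSA, DTT, yeast tRNA and Tween-20.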

Setting [1] is: designed as: OFF switch for flavin mononucleotide, no ligand.
Setting [2] is: ligand present: flavin mononucleotide, designed as: OFF switch for flavin mononucleotide.
Where [3] appears, read: designed as: ON switch for flavin mononucleotide, no ligand.
The mark [4] stands for this setting: ligand present: flavin mononucleotide, designed as: ON switch for flavin mononucleotide.

Take “UAUAUAUAGUAAGGAUAUGUAUAUGUUUUAUAAACAGAAGGUACUGACAUGAGGAUCACCCAUGUUUUAGUGUGGGCAUGUAGA”: the “apparent Kd” value is, setting by setting: under setting [1], 58.4 nM; under setting [2], 92 nM.

On to “UUUUUUCCUCAUGUACAUGAGGAACAUGAGGAUCACCCAUGUAGAAGGAUUUCCCUUAAAUUAAGAUAGGAUAUACAUAUUUUU”, for which the “apparent Kd” value under setting [1] came out at 88.2 nM and the “apparent Kd” value under setting [2] is 61.6 nM.

Turning to “AUUUCGUCAGGAUAUCCUAGUAAUUGUUUCAUAUUUACGAUGGAGAAGGGACAUGAGGAUCACCCAUGUUGGUC”, the “apparent Kd” value worked out at 55.8 nM under setting [1] and 169 nM under setting [2].

For the sequence “UCGCUGCGAGGAUAUACAUGAGGAUCACCCAUGUGCGGGUCCGGGUCUUCGUCCAUUAGUAGAAGGCGCAGUGA”, the “apparent Kd” value reads like this: under setting [1], 122 nM; under setting [2], 212 nM.

Turning to “UAAAAGACUAGCUGGUAUCUCCACAUGAGGAUCACCCAUGUCUAGGAUAUGAGCAGCAAAGCUGCUUAGAAGGAGACGCUAGUC”, the “apparent Kd” value by setting is: under setting [1], 7.67 nM; under setting [2], 8.83 nM.

Take “GCACGGCAUGUAGGAUAUCGAGCGCCGGGCGCUCGAGAAGGACAUGAGGAUCACCCAUGUGCUCACAGUGAGUGAGUGCUGUGC”: the “apparent Kd” value under setting [1] worked out at 19.6 nM and the “apparent Kd” value under setting [2] was found to be 37.4 nM.

As for “UCAUUUAAUACAGGAUAUGUUAUUAUACAGUUGUUUGGUUAUUACAUUAUAACAGAAGGGUAGAACAUGAGGAUCACCCAUGUA”, the “apparent Kd” value reads like this: under setting [3], 179 nM; under setting [4], 79.4 nM.

For “UGUAUGGACAGAGGAUAUACGUGCUAGAGAUACUAGCUACAAAUCCUUACAUGAGGAUCACCCAUGUAGAAGGCUGUCCAUACU”, the “apparent Kd” value is, setting by setting: under setting [1], 19.1 nM; under setting [2], 39.4 nM.

“UCGAUCGGAGGAUAUGCUAAUGCAACUACUGCAGUUUCAAAACAUGAGGAUCACCCAUGUAGAAGGCCGAUAUA”: the “apparent Kd” value by setting is: under setting [1], 17 nM; under setting [2], 15.6 nM.

Turning to “UUAAUUAAUUAAUUAUACAUGAGGAUCACCCAUGUAAGUGAUCAGGAUAUCAGCUCGAAUAGAGCUGAGAAGGGAUACAUGAAU”, the “apparent Kd” value by setting is: under setting [3], 144 nM; under setting [4], 118 nM.

On to “GUUUAUUAUUAGAAGGUGCCAGCGAGAGCUGCACAUGAGGAUCACCCAUGUUGUCGGUGACGACGCAAGGAUAUGGUGGUGGAU”, for which the “apparent Kd” value reads like this: under setting [3], 300 nM; under setting [4], 91.5 nM.

As to “GCUAGUAUUGCAGGAUAUUGAGAAUAAUUAUUCCAAGAAGGGCAUAACAUGAGGAUCACCCAUGUAUUCCUUAGUGAUACUAGC”, the “apparent Kd” value is, setting by setting: under setting [1], 4.39 nM; under setting [2], 4.44 nM.

As to “CGAUAUAUGAAGGGCGAACGCGCACAUGAGGAUCACCCAUGUAGAAGGCGAUCCGCAACGCGGAUCGAGGAUAUAUAGUAUACG”, the “apparent Kd” value turned out to be 32.7 nM under setting [1] and 34 nM under setting [2].

Consider “GUGCACAUUCGAGGAUAUCGGAGAGAGAUCAUUCGAGAAGGCGAUUCAUGAUGUAUUAUCCUGGACAUGAGGAUCACCCAUGUG”, for which the “apparent Kd” value came to 361 nM under setting [3] and 107 nM under setting [4].

For “UUCCUGUCAGGAUAUGACUAGAUGCACGUUAGUGUGUUUACUUAGAAGGGACAUGAGGAUCACCCAUGUAGUCC”, the “apparent Kd” value by setting is: under setting [1], 36.2 nM; under setting [2], 33 nM.

On to “ACAUGAGGAUCACCCAUGUAUUACAUGGUUUAGUUUAUUAACAGAAGGCGAAAUUACCACUUUUUCGAGGAUAUGUAUUCUAUA”, for which the “apparent Kd” value by setting is: under setting [1], 71 nM; under setting [2], 64.2 nM.

In the case of “GCACUUUUAUUUGAACCGAUACGAACAUGAGGAUCACCCAUGUAGGAUAUGCUUAAAGUUGUGAUGCAGAAGGACAUUUAGUGC”, the “apparent Kd” value was 9.18 nM under setting [1] and 10.7 nM under setting [2].

Consider “CCAUGGCUGUAAGGAUAUCUCUGACAAAGUCAGAGAGAAGGUACAUGAGGAUCACCCAUGUGAGGAAAACCACAUUUGCCAUGG”, for which the “apparent Kd” value turned out to be 9.46 nM under setting [1] and 15.7 nM under setting [2].

For “UCAGUAGAGUCAGGAUAUACGAAAGAAGAUCCUUACAUGAGGAUCACCCAUGUAGAAGGGACUCUACUGUAAGUCGGAAACGAC”, the “apparent Kd” value worked out at 129 nM under setting [1] and 192 nM under setting [2].

“UUUCCCUGUGUGAGGAUAUACUUGUUUGGGUUUUUGUAGAAGGCACAUGAGGAUCACCCAUGUAUUUUGUCGUG”: the “apparent Kd” value runs as follows: under setting [1], 43.1 nM; under setting [2], 111 nM.

On to “UCUUUGUUUGUGAGGAUAUCGAUAAAAUGGAUUGUCGAGAAGGCACAUGAGGAUCACCCAUGUGUGGGACAGCA”, for which the “apparent Kd” value turned out to be 22.3 nM under setting [1] and 74.9 nM under setting [2].

As for “CUUGGUACUCGAGGAUAUCACAUGAACUACCGAACAUGAGGAUCACCCAUGUGAGAAGGCGAGUUCUGUCCGAUAAAAUUACUC”, the “apparent Kd” value by setting is: under setting [1], 6.68 nM; under setting [2], 11 nM.

In the case of “GUGCCUAACUAGAAGGCAGUGUGCAAAGCAUUCUGAGGAUAUGGGUUCCGGAAACGGACAUGAGGAUCACCCAUGUGGCACAAA”, the “apparent Kd” value reads like this: under setting [3], 424 nM; under setting [4], 26.7 nM.

Take “GUGCAUUACGAGAAGGCGUACUGGUGAAUAUAAAACGACAAAGGUACAUGAGGAUCACCCAUGUACGAGGAUAUCGAUUUGGCU”: the “apparent Kd” value under setting [1] was determined as 11 nM and the “apparent Kd” value under setting [2] worked out at 39.7 nM.

Turning to “UGAUAGGACAGAGGAUAUACGUGCUAGAGAUACUAGCAAAGUUUCCUCACAUGAGGAUCACCCAUGUAGAAGGCUGUCCUAUCU”, the “apparent Kd” value under setting [1] was found to be 24.9 nM and the “apparent Kd” value under setting [2] was determined as 521 nM.

As for “UGGUUCUAGGGAGGAUAUGGGAAGAUACAUGAGGAUCACCCAUGUUUAAGAAUGCCGAGAGGCAACUAGAAGGCCCUAGUACCU”, the “apparent Kd” value under setting [3] was determined as 406 nM and the “apparent Kd” value under setting [4] was 20.3 nM.

For “CAGGUCUGAGGAUAUCCAUCUUCCUACAUGAGGAUCACCCAUGUUUCCCUCUGGGUUUUCGGAGAAGGCAGUUUUU”, the “apparent Kd” value by setting is: under setting [1], 263 nM; under setting [2], 226 nM.

For the sequence “ACUAUACGAGGAUAUACUGACGGGCCUCGGGCGUCCCUGAGACAUGAGGAUCACCCAUGUAGAAGGCGUAUACU”, the “apparent Kd” value reads like this: under setting [1], 38.4 nM; under setting [2], 216 nM.

In the case of “UUUUAACAUGAGGAUCACCCAUGUGAGGAUAUCGAAAUUUAUAUUAAUAUUAAUUUUUCGAGAAGGCACAUUUU”, the “apparent Kd” value under setting [1] came out at 132 nM and the “apparent Kd” value under setting [2] was 150 nM.

With “CGCGAAAGAUUAUUAUGAAUAAACAUGAGGAUCACCCAUGUAUAGGAUAUGCAGUGGAAUACACUGCAGAAGGAUACAUACGCG”, the “apparent Kd” value under setting [1] is 22.2 nM and the “apparent Kd” value under setting [2] amounted to 123 nM.

“AAAAAACAUGAGGAUCACCCAUGUGAGGAUAUCGAAAAGUUAAAGAAAAAGACGAAAAUGAGAAGGCGCAAAAA”: the “apparent Kd” value was found to be 47.3 nM under setting [1] and 46.7 nM under setting [2].

“CUGGUGUGAGGAUAUCUACGCCAUGUCUUUGACAUGGCGCAAGAGAAGGCACAUGAGGAUCACCCAUGUACUUC”: the “apparent Kd” value runs as follows: under setting [1], 21.7 nM; under setting [2], 74.4 nM.

In the case of “AAGUCGUGAGGAUAUACAUGGAUAUACAUUUAUGUAGACCUACAUGAGGAUCACCCAUGUAGAAGGCACGAAUA”, the “apparent Kd” value was found to be 45.4 nM under setting [1] and 115 nM under setting [2].

As for “CUGAGGUCAGGAUAUGCAUGGCGGGACUUGCGUCGUGGCGUGGAGAAGGGACAUGAGGAUCACCCAUGUGGAGG”, the “apparent Kd” value is, setting by setting: under setting [1], 117 nM; under setting [2], 99.8 nM.

Turning to “GCGUCGUCGACUGAUAACAAGCCUAGAAGGCGGACAUGAGGAUCACCCAUGUCUGAUCCUCGGCCCGAGGAUAUAGGUUAAUGG”, the “apparent Kd” value by setting is: under setting [1], 28.6 nM; under setting [2], 13.4 nM.

With “AAUUUAAAGGGAGGAUAUACAUGAGGAUCACCCAUGUAAUCAUAUGAUAUUUUUUUUGUAUGAGUGUAGAAGGCCCAAAUAAAA”, the “apparent Kd” value came to 7.72 nM under setting [1] and 9.3 nM under setting [2].
